Screening results deposited in PubChem by Broad Institute.
An excerpt weighted towards active compounds, which were near 2.5% of everything screened.
HIV Env fusion – blocks HIV Env-driven cell-cell fusion. HeLa-JRFL Env/CEM21 cell fusion, luciferase. inhibition, % at 12.3 µM. 360,000 compounds, 1.1% hits. AID 651610;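 active = mean replicate inhibition score of at least 50 and every replicate individually at or above 50; inconclusive = only one of the two criteria met; inactive = mean below 50 and not all replicates reaching 50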
PAX8 inh HTS – lowers PAX8-driven luciferase in RMG-I cells. RMG-I TPO-luciferase reporter, SteadyGlo, 24 h. inhibition, % at 12.6 µM. 360,000 compounds, 1.2% hits. AID 652154;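 active = mean replicate inhibition at least 60% with every replicate also reaching 60%; inconclusive = only one of the two criteria is met; inactive = mean below 60% and not all replicates reaching 60%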;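 also: luciferase light reporting Pax8 driven TPO promoter activity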
FN deposit inh – fibronectin deposition inhibition | inhibition, % at 12.6 µM | AH1F fibroblasts, Alexa488-fibronectin deposition fluorescence, overnight | 350,000 compounds, 0.086% hits;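 active = mean inhibition across replicates of 30% or more, regardless of how many single replicates reach that level; inconclusive = mean under 30% yet at least half of replicates reach 30%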
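Material: AH1F fibroblasts assembling fluorescent fibronectin matrix; amount: 10000 AH1F cells/well; medium: DMEM, 2% serum; reagent: Alexa488-fibronectin, 24 nM final in well; dosing: single compound dose, delivered by pin transfer; incubation: 1 h adhesion, overnight exposure; detection: fluorescence after three HBSS washes, excitation 485 nm, emission 525 nm; measure: fibronectin deposition inhibition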
N-glyco inh – N-linked glycosylation inhibition; D54 ERlucT glycosylation luciferase reporter, 24 h; percent of 100 nM tunicamycin response; reporter increase, % at 12.5 µM; 360,000 compounds, 0.23% hits;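 active = mean luciferase reporter signal, scaled so untreated is 0 and the glycosylation-blocking control 100, at or above a set limit in every replicate; inconclusive = mean reaches the limit but not every replicate does; inactive = mean below the limit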;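 also: luciferase carries N-glycosylation sites so blocking glycosylation raises the light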
AF4-AF9 inh – MLL-AF4/AF9 protein interaction inhibition | inhibition, % at 10 µM | 350,000 compounds, 0.47% hits | P42568 | AlphaScreen, biotin-AF4 peptide binding to FLAG-AF9;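 active = every replicate reaching a set inhibition limit, whatever the replicate mean, cut at about 25% in these data; inconclusive = mean inhibition reaches that limit but some replicates miss it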
Target sequence (P42568 whole entry, looked up): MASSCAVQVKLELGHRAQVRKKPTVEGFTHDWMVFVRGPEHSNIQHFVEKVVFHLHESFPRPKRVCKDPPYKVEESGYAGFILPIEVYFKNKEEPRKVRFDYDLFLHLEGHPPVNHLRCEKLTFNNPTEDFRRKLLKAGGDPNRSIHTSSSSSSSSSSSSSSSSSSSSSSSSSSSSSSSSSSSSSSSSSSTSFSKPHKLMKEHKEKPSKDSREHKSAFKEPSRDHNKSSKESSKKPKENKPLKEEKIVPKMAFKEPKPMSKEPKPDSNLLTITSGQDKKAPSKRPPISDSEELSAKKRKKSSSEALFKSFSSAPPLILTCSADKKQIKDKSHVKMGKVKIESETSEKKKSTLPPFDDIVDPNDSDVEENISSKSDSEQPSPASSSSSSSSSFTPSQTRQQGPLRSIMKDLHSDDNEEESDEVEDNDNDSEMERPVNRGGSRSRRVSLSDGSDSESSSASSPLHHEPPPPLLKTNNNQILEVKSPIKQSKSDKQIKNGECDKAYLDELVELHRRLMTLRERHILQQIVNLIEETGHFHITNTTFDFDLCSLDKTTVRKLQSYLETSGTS
EWS-Fli block – blocks EWS/Fli oncoprotein-driven transcription | A673 NR0B1-luciferase reporter, viability-normalised | inhibition, % at 12.6 µM | 350,000 compounds, 0.67% hits | AID 651661;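 active = mean inhibition of at least 50% after viability correction, with every replicate also passing that limit; inconclusive = mean reaches 50% but only one of two replicates passes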;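 also: firefly luciferase signal divided by Alamar Blue viability fluorescence both relative to DMSO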
Hits are given with their value; n = inactive; u = inconclusive; x = no result shown; + = active, no number; [ ] = another dose, or the depositor's remark.

SMILES	HIV Env fusion	PAX8 inh HTS	FN deposit inh	N-glyco inh	AF4-AF9 inh	EWS-Fli block
O=C(Nc1ccc2c(c1)C(=O)c1ccccc1-2)c1ccccc1	n	n	x	n	n	n
Cc1cc(OCC(O)CNC(C)c2ccccc2)ccc1C(C)C (stereo not drawn)	82	n	n	n	n	n
CCS(=O)(=O)N1Cc2ccccc2CC1C(=O)Nc1ccc(F)cc1 (stereo not drawn)	n	n	n	n	n	n
Cc1noc(C)c1S(=O)(=O)N(C)C[C@H]1OCCCC[C@H](C)Oc2ccc(NC(=O)Nc3ccccc3)cc2C(=O)N([C@H](C)CO)C[C@H]1C	n	n	n	x	n	n
COC(=O)c1ccc(-c2ccc(OC)c([C@H]3[C@H]4C=CC[C@@H](C)[C@@H]4C(=O)N3Cc3ccccc3)c2)cc1	64	n	n	n	x	n
COc1ccc(/C=C/C(=O)O)cc1Cl	n	n	n	n	43	n
Cc1c(C(=O)OCC(C)C)[nH]c2c1C(=O)CC(c1ccco1)C2 (stereo not drawn)	n	68	n	n	n	53
CC(C)NC(=O)N(C)C[C@@H]1Oc2cc(C#C[C@@H](C)O)ccc2S(=O)(=O)N([C@@H](C)CO)C[C@@H]1C	x	n	n	x	n	n
COc1ccccc1-c1nc(-c2ccccn2)no1	n	n	n	n	n	72.7
C[C@@H]1CN([C@H](C)CO)C(=O)c2cccc(NC(=O)Nc3cccc4ccccc34)c2O[C@@H]1CN(C)S(=O)(=O)c1cn(C)cn1	x	x	n	x	n	n
COc1ccc(S(=O)(=O)N(C)C[C@@H]2Oc3ccc(NC(=O)C4CCCCC4)cc3CC(=O)N([C@H](C)CO)C[C@@H]2C)cc1	74.3[16.7 µM]	n	x	x	n	n
Cc1cccc(OCCCC(=O)Nc2ccc(Cl)c(S(=O)(=O)N3CCOCC3)c2)c1	61.9	n	n	n	n	n
C=CCn1c(NCCO)nc2sc3c(c2c1=O)CCC3	n	n	37	n	n	n
O=C(Nc1ccccc1F)N[C@@H]1CC[C@H](CCNC(=O)C2CCCCC2)O[C@H]1CO	n	n	n	x	n	n
CN(C)c1ccc(NC(=O)C2C3C=CC(C3)C2C(=O)O)cc1 (stereo not drawn)	n	n	n	n	29	n
CN(C)c1ccc(N=Cc2cccn2C)cc1	n	n	n	n	50	n
O=C(CSc1nc2ccccc2s1)N/N=C/c1ccccc1C(=O)O	n	n	n	n	n	n
Clc1ccc2nc(-c3ccc4c(c3)OCO4)cn2c1	n	n	n	n	n	n
CCN1CCN(c2ccc(S(=O)(=O)N3CCCCC3)cc2NC(=O)/C=C/c2ccc([N+](=O)[O-])cc2)CC1	x	n	n	n	n	57.4
Cc1cc(C(=O)COc2ccc(-c3nnco3)cc2)c(C)n1Cc1ccccc1	65.2	n	n	n	x	x
OCCN=C1CCCc2c1[nH]c1ccc(Cl)cc21	67	n	n	n	n	n
O=C(Nc1cccc(Cl)c1)Nc1cccc(Cl)c1	52	n	n	n	x	x
O=C(C[C@@H]1CC[C@@H](NS(=O)(=O)c2cccc(F)c2)[C@@H](CO)O1)NCc1ccc2c(c1)OCO2	n	n	n	x	n	n
O=C(C[C@@H]1CC[C@H]2[C@@H](COC[C@@H](O)CN2C(=O)C2CC2)O1)NCc1ccccc1Cl	n	n	n	x	n	n
O=C(Nc1nc2c(F)cc(F)cc2s1)c1ccccn1	n	n	n	n	n	53.1
SMILES	HIV Env fusion	PAX8 inh HTS	FN deposit inh	N-glyco inh	AF4-AF9 inh	EWS-Fli block
COc1ccccc1OCC(=O)N/N=C/C=C/c1ccc([N+](=O)[O-])o1	n	n	n	58	n	n
N=C(N)CCCOc1ccccc1-c1ccccc1	x	63	n	n	n	n
O=c1c2sccc2nc(SCc2ccc([N+](=O)[O-])cc2)n1Cc1ccccn1	x	69	n	n	n	n
O=C(CN1CCCCC1)NC(=O)NC1CCCC1	n	n	n	n	n	n
OCCNCCOc1ccccc1-c1ccccc1	n	n	n	n	x	x
COc1ccc(-c2ccc3c(c2)C2CC3CCN2C(=O)OCc2ccccc2)cc1 (stereo not drawn)	n	n	+	n	n	n
Cc1ccccc1S(=O)(=O)N1CC[C@@H]2[C@H](CO)Nc3ccc(-c4ccccc4F)cc3[C@@H]21	x	n	n	x	n	n
COc1ccc(-c2nc(-c3ccncc3)no2)cc1	n	n	n	n	n	n
COc1ccc(Cl)cc1C(=O)Nc1cc(=O)n(C)c(=O)n1C	n	n	n	n	49	n
CCCNC(=O)Nc1ccc2c(c1)OC[C@@H](C)N(C(=O)C1CC1)C[C@H](C)[C@H](OC)CN(C)C2=O	x	n	n	x	n	n
COc1cc(-c2cc3nc(NCCOc4ccccc4)ccn3n2)cc(OC)c1OC	n	n	n	46	n	n
Cc1cccc(C(P(=O)(c2ccccc2)c2ccccc2)P(=O)(c2ccccc2)c2ccccc2)n1	64	n	n	n	x	x
CC(C)c1onc(C(=O)N2CCN(C(c3ccccc3)c3ccccc3)CC2)c1[N+](=O)[O-]	n	84	n	n	n	64
CO[C@H]1CC[C@@H]2CCOc3ccc(C#N)cc3C(=O)N(C)CCCC(=O)N(C)C[C@H]1O2	n	n	n	x	n	n
CCCN1[C@H](C(=O)NC2CCC2)[C@@H](CO)[C@@H]2Cn3c(ccc(-c4ccccc4F)c3=O)[C@@H]21	x	n	x	x	n	n
O=C1CCCc2c1[nH]c1ccc(Cl)cc21	83	x	n	n	x	x
O=C(N/N=C\c1cc(Br)cs1)c1ccncc1	n	n	n	n	x	n
CCN(CC)c1ccc(Nc2nc(Cl)ncc2Br)cc1	n	n	n	n	27.1	n
